Active and inactive are the calls of the source. The rule behind the calls is not given here.
The compounds below were run on LLC-PK1 (assay: Renoprotective activity in pig LLC-PK1 cells assessed as inhibition of cisplatin-induced damage by measuring cell viability up to 100 uM preincubated for 24 hrs followed by addition of Ez-Cytox reagent and measured after 2 hrs relative to control). Conditions: not given.
Type: functional, Sus scrofa
Outline: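 LLC-PK1 pig kidney epithelial cells were cultured in DMEM with 10% FBS, 1% penicillin/streptomycin and 4 mM L-glutamine at 37 °C, 5% CO2. Cells were seeded at 1 × 10^4 per well and allowed to adhere for 2 h. Test sample and/or 25 μM cisplatin were added and incubated for 24 h. Medium was replaced with serum-free medium plus Ez-Cytox for 2 h at 37 °C, then absorbance was read at 450 nm. N-acetyl cysteine was the positive control.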

SMILES | Activity [%]
O=c1c(-c2ccc(O)cc2)coc2cc(O[C@@H]3O[C@H](CO)[C@@H](O)[C@H](O)[C@H]3O)ccc12 [DAIDZIN] | >80
C[C@@H]1O[C@@H](Oc2ccc3c(=O)c(-c4ccc(O)cc4)coc3c2)[C@H](O)[C@H](O)[C@H]1O | >80

Same assay, conditions: Sus scrofa

SMILES | Activity
O=c1c(-c2ccc(O)cc2)coc2cc(O)ccc12 [DAIDZEIN] | Active
C[C@@H]1O[C@@H](Oc2ccc(-c3coc4cc(O[C@@H]5O[C@@H](C)[C@H](O)[C@@H](O)[C@H]5O)cc(O)c4c3=O)cc2)[C@H](O)[C@H](O)[C@H]1O | Active
CO[C@@H]1[C@@H](O)[C@H](C)O[C@@H](Oc2ccc(-c3coc4cc(O[C@@H]5O[C@@H](C)[C@H](O)[C@@H](OC)[C@H]5O)ccc4c3=O)cc2)[C@@H]1O | Active
C[C@@H]1O[C@@H](Oc2cc(O)c3c(=O)c(-c4ccc(O)cc4)coc3c2)[C@H](O)[C@H](O)[C@H]1O | Active
CO[C@@H]1[C@@H](O)[C@H](C)O[C@@H](Oc2ccc(-c3coc4cc(O[C@@H]5O[C@@H](C)[C@H](O)[C@@H](OC)[C@H]5O)cc(O)c4c3=O)cc2)[C@@H]1O | Active
O=c1c(-c2ccc(O)cc2)coc2cc(O[C@@H]3O[C@H](CO)[C@@H](O)[C@H](O)[C@H]3O)cc(O)c12 [GENISTIN] | Active
C[C@@H]1O[C@@H](Oc2ccc(-c3coc4cc(O[C@@H]5O[C@@H](C)[C@H](O)[C@@H](O)[C@H]5O)ccc4c3=O)cc2)[C@H](O)[C@H](O)[C@H]1O | Active

Each compound was assayed on Cryptococcus neoformans (assay: Antifungal activity against Cryptococcus neoformans H99 by CLSI M27-A3 broth microdilution method). Conditions: var grubii H99.
Type: functional
Outline: (§1)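 MICs were determined by broth microdilution following CLSI standard M27-A3, with fluconazole as the positive control.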

SMILES | MIC [µg/mL]
O=c1c(-c2ccc(O)cc2)coc2cc(O[C@@H]3O[C@H](CO)[C@@H](O)[C@H](O)[C@H]3O)ccc12 [DAIDZIN] | > 100
C[C@@H]1O[C@@H](Oc2ccc3c(=O)c(-c4ccc(O)cc4)coc3c2)[C@H](O)[C@H](O)[C@H]1O | > 100
O=c1c(-c2ccc(O)cc2)coc2cc(O)ccc12 [DAIDZEIN] | > 100
C[C@@H]1O[C@@H](Oc2ccc(-c3coc4cc(O[C@@H]5O[C@@H](C)[C@H](O)[C@@H](O)[C@H]5O)cc(O)c4c3=O)cc2)[C@H](O)[C@H](O)[C@H]1O | > 100
CO[C@@H]1[C@@H](O)[C@H](C)O[C@@H](Oc2ccc(-c3coc4cc(O[C@@H]5O[C@@H](C)[C@H](O)[C@@H](OC)[C@H]5O)ccc4c3=O)cc2)[C@@H]1O | > 100
C[C@@H]1O[C@@H](Oc2cc(O)c3c(=O)c(-c4ccc(O)cc4)coc3c2)[C@H](O)[C@H](O)[C@H]1O | > 100
CO[C@@H]1[C@@H](O)[C@H](C)O[C@@H](Oc2ccc(-c3coc4cc(O[C@@H]5O[C@@H](C)[C@H](O)[C@@H](OC)[C@H]5O)cc(O)c4c3=O)cc2)[C@@H]1O | > 100
COc1cc2c(=O)c(-c3ccc(O)cc3)coc2cc1O[C@@H]1O[C@@H](C)[C@H](O)[C@@H](O)[C@H]1O | > 100
O=c1c(-c2ccc(O)cc2)coc2cc(O[C@@H]3O[C@H](CO)[C@@H](O)[C@H](O)[C@H]3O)cc(O)c12 [GENISTIN] | > 100
C[C@@H]1O[C@@H](Oc2ccc(-c3coc4cc(O[C@@H]5O[C@@H](C)[C@H](O)[C@@H](O)[C@H]5O)ccc4c3=O)cc2)[C@H](O)[C@H](O)[C@H]1O | > 100
CO[C@@H]1[C@@H](O)[C@H](C)O[C@@H](Oc2ccc(-c3coc4cc(O[C@@H]5O[C@@H](C)[C@H](O)[C@@H](O)[C@H]5O)cc(O)c4c3=O)cc2)[C@@H]1O | > 100

What follows are compounds tested on Escherichia coli (assay: Antibacterial activity against Escherichia coli DH10B by EUCAST method). Conditions: K-12 substr. DH10B.
Type: functional
Outline: (§2)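 Minimal inhibitory concentrations were determined by the EUCAST method, with streptomycin sulfate as the positive control.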

SMILES | MIC [µg/mL]
O=c1c(-c2ccc(O)cc2)coc2cc(O[C@@H]3O[C@H](CO)[C@@H](O)[C@H](O)[C@H]3O)ccc12 [DAIDZIN] | > 100
C[C@@H]1O[C@@H](Oc2ccc3c(=O)c(-c4ccc(O)cc4)coc3c2)[C@H](O)[C@H](O)[C@H]1O | > 100
O=c1c(-c2ccc(O)cc2)coc2cc(O)ccc12 [DAIDZEIN] | > 100
C[C@@H]1O[C@@H](Oc2ccc(-c3coc4cc(O[C@@H]5O[C@@H](C)[C@H](O)[C@@H](O)[C@H]5O)cc(O)c4c3=O)cc2)[C@H](O)[C@H](O)[C@H]1O | > 100
CO[C@@H]1[C@@H](O)[C@H](C)O[C@@H](Oc2ccc(-c3coc4cc(O[C@@H]5O[C@@H](C)[C@H](O)[C@@H](OC)[C@H]5O)ccc4c3=O)cc2)[C@@H]1O | > 100
C[C@@H]1O[C@@H](Oc2cc(O)c3c(=O)c(-c4ccc(O)cc4)coc3c2)[C@H](O)[C@H](O)[C@H]1O | > 100
CO[C@@H]1[C@@H](O)[C@H](C)O[C@@H](Oc2ccc(-c3coc4cc(O[C@@H]5O[C@@H](C)[C@H](O)[C@@H](OC)[C@H]5O)cc(O)c4c3=O)cc2)[C@@H]1O | > 100
COc1cc2c(=O)c(-c3ccc(O)cc3)coc2cc1O[C@@H]1O[C@@H](C)[C@H](O)[C@@H](O)[C@H]1O | > 100
O=c1c(-c2ccc(O)cc2)coc2cc(O[C@@H]3O[C@H](CO)[C@@H](O)[C@H](O)[C@H]3O)cc(O)c12 [GENISTIN] | > 100
C[C@@H]1O[C@@H](Oc2ccc(-c3coc4cc(O[C@@H]5O[C@@H](C)[C@H](O)[C@@H](O)[C@H]5O)ccc4c3=O)cc2)[C@H](O)[C@H](O)[C@H]1O | > 100
CO[C@@H]1[C@@H](O)[C@H](C)O[C@@H](Oc2ccc(-c3coc4cc(O[C@@H]5O[C@@H](C)[C@H](O)[C@@H](O)[C@H]5O)cc(O)c4c3=O)cc2)[C@@H]1O | > 100

Each compound was assayed on Staphylococcus aureus (assay: Antibacterial activity against Staphylococcus aureus NCTC 8325-4 by EUCAST method). Conditions: not given.
Type: functional
Outline: as §2

SMILES | MIC [µg/mL]
O=c1c(-c2ccc(O)cc2)coc2cc(O[C@@H]3O[C@H](CO)[C@@H](O)[C@H](O)[C@H]3O)ccc12 [DAIDZIN] | > 100
C[C@@H]1O[C@@H](Oc2ccc3c(=O)c(-c4ccc(O)cc4)coc3c2)[C@H](O)[C@H](O)[C@H]1O | > 100
O=c1c(-c2ccc(O)cc2)coc2cc(O)ccc12 [DAIDZEIN] | > 100
C[C@@H]1O[C@@H](Oc2ccc(-c3coc4cc(O[C@@H]5O[C@@H](C)[C@H](O)[C@@H](O)[C@H]5O)cc(O)c4c3=O)cc2)[C@H](O)[C@H](O)[C@H]1O | > 100
CO[C@@H]1[C@@H](O)[C@H](C)O[C@@H](Oc2ccc(-c3coc4cc(O[C@@H]5O[C@@H](C)[C@H](O)[C@@H](OC)[C@H]5O)ccc4c3=O)cc2)[C@@H]1O | > 100
C[C@@H]1O[C@@H](Oc2cc(O)c3c(=O)c(-c4ccc(O)cc4)coc3c2)[C@H](O)[C@H](O)[C@H]1O | > 100
CO[C@@H]1[C@@H](O)[C@H](C)O[C@@H](Oc2ccc(-c3coc4cc(O[C@@H]5O[C@@H](C)[C@H](O)[C@@H](OC)[C@H]5O)cc(O)c4c3=O)cc2)[C@@H]1O | > 100
COc1cc2c(=O)c(-c3ccc(O)cc3)coc2cc1O[C@@H]1O[C@@H](C)[C@H](O)[C@@H](O)[C@H]1O | > 100
O=c1c(-c2ccc(O)cc2)coc2cc(O[C@@H]3O[C@H](CO)[C@@H](O)[C@H](O)[C@H]3O)cc(O)c12 [GENISTIN] | > 100
C[C@@H]1O[C@@H](Oc2ccc(-c3coc4cc(O[C@@H]5O[C@@H](C)[C@H](O)[C@@H](O)[C@H]5O)ccc4c3=O)cc2)[C@H](O)[C@H](O)[C@H]1O | > 100
CO[C@@H]1[C@@H](O)[C@H](C)O[C@@H](Oc2ccc(-c3coc4cc(O[C@@H]5O[C@@H](C)[C@H](O)[C@@H](O)[C@H]5O)cc(O)c4c3=O)cc2)[C@@H]1O | > 100

The compounds below were run on Candida albicans (assay: Antifungal activity against Candida albicans SC5314 by CLSI M27-A3 broth microdilution method). Conditions: not given.
Type: functional
Outline: as §1

SMILES | MIC [µg/mL]
O=c1c(-c2ccc(O)cc2)coc2cc(O[C@@H]3O[C@H](CO)[C@@H](O)[C@H](O)[C@H]3O)ccc12 [DAIDZIN] | > 100
C[C@@H]1O[C@@H](Oc2ccc3c(=O)c(-c4ccc(O)cc4)coc3c2)[C@H](O)[C@H](O)[C@H]1O | > 100
O=c1c(-c2ccc(O)cc2)coc2cc(O)ccc12 [DAIDZEIN] | > 100
C[C@@H]1O[C@@H](Oc2ccc(-c3coc4cc(O[C@@H]5O[C@@H](C)[C@H](O)[C@@H](O)[C@H]5O)cc(O)c4c3=O)cc2)[C@H](O)[C@H](O)[C@H]1O | > 100
CO[C@@H]1[C@@H](O)[C@H](C)O[C@@H](Oc2ccc(-c3coc4cc(O[C@@H]5O[C@@H](C)[C@H](O)[C@@H](OC)[C@H]5O)ccc4c3=O)cc2)[C@@H]1O | > 100
C[C@@H]1O[C@@H](Oc2cc(O)c3c(=O)c(-c4ccc(O)cc4)coc3c2)[C@H](O)[C@H](O)[C@H]1O | > 100
CO[C@@H]1[C@@H](O)[C@H](C)O[C@@H](Oc2ccc(-c3coc4cc(O[C@@H]5O[C@@H](C)[C@H](O)[C@@H](OC)[C@H]5O)cc(O)c4c3=O)cc2)[C@@H]1O | > 100
COc1cc2c(=O)c(-c3ccc(O)cc3)coc2cc1O[C@@H]1O[C@@H](C)[C@H](O)[C@@H](O)[C@H]1O | > 100
O=c1c(-c2ccc(O)cc2)coc2cc(O[C@@H]3O[C@H](CO)[C@@H](O)[C@H](O)[C@H]3O)cc(O)c12 [GENISTIN] | > 100
C[C@@H]1O[C@@H](Oc2ccc(-c3coc4cc(O[C@@H]5O[C@@H](C)[C@H](O)[C@@H](O)[C@H]5O)ccc4c3=O)cc2)[C@H](O)[C@H](O)[C@H]1O | > 100
CO[C@@H]1[C@@H](O)[C@H](C)O[C@@H](Oc2ccc(-c3coc4cc(O[C@@H]5O[C@@H](C)[C@H](O)[C@@H](O)[C@H]5O)cc(O)c4c3=O)cc2)[C@@H]1O | > 100
